Assay results: ChEMBL document CHEMBL4004871, “Impact of androstane A- and D-ring inversion on 17β-hydroxysteroid dehydrogenase type 3 inhibitory activity, androgenic effect and metabolic stability” (Bioorg Med Chem, 2017)
Calls of active or inactive are those of the source. The rule behind the calls is not given here.

Assays:
Androgen receptor [1] = target: T1, Androgen receptor (Homo sapiens, UniProt P10275); experiment: Androgenic activity at AR in human LAPC4 cells assessed as cell growth at 0.1 uM after 3 days by MTS method relative to control; assay type: cell-based; details: 72 h
T1 sequence (P10275 whole entry): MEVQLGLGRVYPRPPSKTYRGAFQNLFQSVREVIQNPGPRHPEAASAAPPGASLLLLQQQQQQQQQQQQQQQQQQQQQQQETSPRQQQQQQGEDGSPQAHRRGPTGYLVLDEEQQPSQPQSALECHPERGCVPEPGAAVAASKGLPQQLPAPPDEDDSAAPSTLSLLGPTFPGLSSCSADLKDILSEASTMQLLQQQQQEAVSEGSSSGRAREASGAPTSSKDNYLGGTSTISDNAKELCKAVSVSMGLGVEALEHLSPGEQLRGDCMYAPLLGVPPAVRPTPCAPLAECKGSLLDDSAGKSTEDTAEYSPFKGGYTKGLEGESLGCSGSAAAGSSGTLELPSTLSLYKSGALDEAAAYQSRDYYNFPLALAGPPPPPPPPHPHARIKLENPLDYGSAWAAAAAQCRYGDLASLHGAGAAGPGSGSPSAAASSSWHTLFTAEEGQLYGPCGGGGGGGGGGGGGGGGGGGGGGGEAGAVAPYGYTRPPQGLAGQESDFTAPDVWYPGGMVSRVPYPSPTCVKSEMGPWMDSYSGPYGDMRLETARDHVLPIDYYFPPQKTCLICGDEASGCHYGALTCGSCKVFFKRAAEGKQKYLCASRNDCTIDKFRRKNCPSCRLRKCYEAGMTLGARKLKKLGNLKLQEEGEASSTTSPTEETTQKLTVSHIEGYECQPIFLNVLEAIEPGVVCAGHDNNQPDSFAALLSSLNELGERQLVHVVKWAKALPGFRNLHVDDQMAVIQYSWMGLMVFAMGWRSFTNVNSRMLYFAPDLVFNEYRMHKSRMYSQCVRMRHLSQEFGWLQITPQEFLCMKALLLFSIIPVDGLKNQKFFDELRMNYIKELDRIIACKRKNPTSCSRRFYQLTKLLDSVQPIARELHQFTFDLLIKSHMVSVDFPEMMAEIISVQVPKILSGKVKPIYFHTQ
How it was run: (§1)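 LAPC-4 (AR+) cells, cultured in RPMI-1640 with FBS, L-glutamine and insulin, were switched to medium with 5% dextran-coated charcoal treated FBS. 10,000 cells/well, triplicate, were pre-incubated 24 h at 37 °C, then given compound diluted from DMSO stock for 3 days; vehicle DMSO controls. Growth read by MTS, expressed as % proliferation minus basal 100%.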

Androgen receptor [2] = target: T1, Androgen receptor; experiment: Androgenic activity at AR in human LAPC4 cells assessed as cell growth at 0.5 uM after 3 days by MTS method relative to control; assay type: cell-based; details: 72 h; how it was run: as §1
[3] = Metabolic stability in human liver microsomes assessed as parent compound remaining at 10 uM after 1 hr by HPLC-MS analysis; assay type: ADME, microsome; details: read-out: Stability
How it was run: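 Human liver microsomes (40 μg) were incubated with 10 μM substrate for 1 h at 37 °C, with or without 10 mM NADPH, in 50 mM Tris plus 10 mM MgCl₂. MeOH-quenched, centrifuged supernatants from 2 assays pooled for HPLC-MS with UV at 190 nm. % remaining = AUC with NADPH / AUC without NADPH × 100; mean of 4 independent experiments.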

Androgen receptor [4] = target: T1, Androgen receptor; experiment: Androgenic activity at AR in human LAPC4 cells assessed as cell growth at 1 uM after 3 days by MTS method relative to control; assay type: cell-based; details: 72 h; how it was run: as §1
[5] = target: T2, 17-beta-hydroxysteroid dehydrogenase type 3 (Homo sapiens, UniProt P37058); experiment: Inhibition of 17-beta-HSD3 (unknown origin) expressed in human LNCaP cells using [14C]-4-androstene-3,17-dione as substrate assessed as reduction of [14C]-testosterone level after 1 hr by TLC method
T2 sequence (P37058 whole entry): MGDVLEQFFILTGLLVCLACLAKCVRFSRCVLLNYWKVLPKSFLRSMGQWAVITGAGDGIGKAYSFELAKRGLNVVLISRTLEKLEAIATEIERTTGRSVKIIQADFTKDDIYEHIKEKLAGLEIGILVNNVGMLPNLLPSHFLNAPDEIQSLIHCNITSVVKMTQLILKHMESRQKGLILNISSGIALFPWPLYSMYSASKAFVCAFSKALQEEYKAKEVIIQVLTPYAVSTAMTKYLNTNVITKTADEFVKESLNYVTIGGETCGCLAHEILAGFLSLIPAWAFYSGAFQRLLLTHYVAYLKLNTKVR

[6] = target: T3, 17-beta-hydroxysteroid dehydrogenase type 3 (Homo sapiens) (UniProt P37058); experiment: Inhibition of 17-beta-HSD3 (unknown origin) expressed in human LNCaP cells using [14C]-4-androstene-3,17-dione as substrate assessed as reduction of [14C]-testosterone level at 0.1 to 1 uM after 1 hr by TLC method; assay type: cell-based
T3 sequence (whole entry): T2 sequence (P37058 whole entry)
How it was run: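 LNCaP cells stably transfected with 17β-HSD3, grown in RPMI-1640 with 10% FBS and hygromycin; hygromycin omitted for assay. 10,000 cells/well plated, incubated 2 days, then 15 nM [14C]-4-androstene-3,17-dione added with inhibitor in DMSO (final 0.05%).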

Row | SMILES | Activity (Androgen receptor [1]) | Activity (Androgen receptor [2]) | remaining at 1 h, 10 µM [3] | Activity (Androgen receptor [4]) | IC50 [5] | inhibition [6]
1 | C[C@@H]1CN(S(=O)(=O)c2ccccc2C(F)(F)F)[C@@H](C)CN1C[C@]1(O)CC[C@@]2(C)[C@H](CC[C@@H]3[C@@H]2CC[C@@]2(C)C(=O)CC[C@@H]32)C1 | 87.2% | 72.3% | 16.6% | 28.2% | 0.15 µM | –
2 | C[C@]12CC[C@@H](O)C[C@@H]1CC[C@@H]1[C@@H]2CC[C@@]2(C)C(=O)CC[C@@H]12 | – | – | – | – | – | inactive
3 | C[C@@H]1CN(S(=O)(=O)c2ccccc2C(F)(F)F)[C@@H](C)CN1C[C@@]1(O)CC[C@@]2(C)[C@@H](CC[C@@H]3[C@@H]2CC[C@@]2(C)C(=O)CC[C@@H]32)C1 | 76.3% | 61.6% | 29.4% | 51% | 1.09 µM | –
4 | C[C@@H]1CN(S(=O)(=O)c2ccccc2C(F)(F)F)[C@@H](C)CN1C (relative stereo) | – | – | – | – | – | inactive
5 | C[C@@H]1CN(S(=O)(=O)c2ccccc2C(F)(F)F)[C@@H](C)CN1C[C@@]1(O)CC[C@@]2(C)[C@@H](CC[C@@H]3[C@@H]2CC[C@]2(C)C(=O)CC[C@@H]32)C1 | 96% | 48% | – | 33% | 0.11 µM | –
6 | C[C@]12CC[C@H](O)C[C@H]1CC[C@@H]1[C@@H]2CC[C@@]2(C)C(=O)CC[C@@H]12 | – | – | – | – | – | inactive
